Reference: paper PMC3103643 (Journal of natural products, 2011)

Legend:
p65 subunit of NF-κB = p65 subunit of NF-κB (Homo sapiens, UniProt Q04206); assay: Enzyme-based ELISA NF-κB p65 inhibition assay; settings: read-out: NF-κB p65 inhibition IC50, HeLa cell nuclear extracts
[1] = system: HT-29 human colon cancer cells; assay: Cytotoxicity assay; type: cell-based; settings: three days incubation, SRB
How it was run: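 HT-29 cells were trypsinized and seeded, then treated with test compound in DMSO at serial dilutions, with DMSO as negative control and paclitaxel as positive control, for three days at 37 °C, 5% CO2. Cells were fixed for 30 min at room temperature, washed, dried overnight and stained with SRB. Dye was solubilized in tris-base buffer and read at 515 nm. ED50 came from nonlinear regression, triplicates, two independent experiments.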

[2] = system: HT-29 (colon adenocarcinoma), MCF-7 (breast cancer), and MDA-MB-435 (melanoma); assay: In vivo hollow fiber assay; design: species or system human; settings: highest dose used 20 mg/kg; ip
How it was run: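 Hollow fibers carried HT-29, MCF-7 and MDA-MB-435 cells. Test compounds and the paclitaxel positive control were dosed ip across 1–20 mg/kg.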

p65 subunit of NF-κB, sequence (Q04206 whole entry): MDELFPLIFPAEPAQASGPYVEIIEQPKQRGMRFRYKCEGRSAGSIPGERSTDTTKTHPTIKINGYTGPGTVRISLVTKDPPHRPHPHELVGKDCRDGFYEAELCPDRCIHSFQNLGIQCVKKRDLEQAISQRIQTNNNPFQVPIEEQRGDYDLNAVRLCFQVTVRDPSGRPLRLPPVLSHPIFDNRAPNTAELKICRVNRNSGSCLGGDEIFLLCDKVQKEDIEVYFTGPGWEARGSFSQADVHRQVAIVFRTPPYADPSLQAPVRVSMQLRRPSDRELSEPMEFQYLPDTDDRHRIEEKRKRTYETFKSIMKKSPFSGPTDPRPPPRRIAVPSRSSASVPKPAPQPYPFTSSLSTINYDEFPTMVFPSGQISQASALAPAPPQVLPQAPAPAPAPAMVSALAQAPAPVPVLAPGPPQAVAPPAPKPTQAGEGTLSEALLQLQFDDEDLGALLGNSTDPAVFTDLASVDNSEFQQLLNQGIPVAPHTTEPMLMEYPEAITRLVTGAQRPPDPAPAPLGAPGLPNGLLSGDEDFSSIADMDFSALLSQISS

Row | Molecule | IC50 (p65 subunit of NF-κB) [nM] | cytotoxicity ED50 towards HT-29 cells [1] [µM] | activity in in vivo hollow fiber assay [2]
1 | 1,3,7-trihydroxy-2,4-diisoprenylxanthone [Compound 5] | 2900 | >10 | 
2 | COc1c(OC(C)=O)cc2oc3cc(OC(C)=O)c(CC=C(C)C)c(O)c3c(=O)c2c1CC=C(C)C [Compound 8, 3,6-di-O-acetyl-α-mangostin] |  |  | inactive
